Test results as given in ChEMBL document CHEMBL1151773, “Synthesis and biological evaluation of amide derivatives of (5,6-dimethoxy-2,3-dihydro-1H-inden-1-yl)acetic acid as anti-inflammatory agents with reduced gastrointestinal ulcerogenecity” (Eur J Med Chem, 2008).

Tests used:
Rattus norvegicus [1] = assay: Antiinflammatory activity in Wistar rat assessed as inhibition of carrageenan-induced hind paw edema volume at 100 mg/kg, po administered 60 mins before carrageenan challenge after 24 hrs relative to control; type: functional
Mus musculus = assay: Analgesic activity in Swiss albino mouse assessed as inhibition of acetic acid-induced writhing at 100 mg/kg, po administered 60 mins before acetic acid challenge after 5 to 15 mins relative to control; type: functional
Summary of the method: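 Female Swiss albino mice, 20±5 g, fasted overnight with free water access, dosed orally; 1 h later injected i.p. with 1% v/v acetic acid at 0.1 ml/10 g. Writhes (full hind-limb extension) counted for 15 min, starting 5 min after injection; only animals giving 20 or more writhes used. % inhibition = 100(1−Wt/Wc) vs control group mean; six animals per group.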

Rattus norvegicus [2] = assay: Antiinflammatory activity in Wistar rat assessed as inhibition of carrageenan-induced hind paw edema volume at 100 mg/kg, po administered 60 mins before carrageenan challenge after 6 hrs relative to control; type: functional
Rattus norvegicus [3] = assay: Antiinflammatory activity in Wistar rat assessed as inhibition of carrageenan-induced hind paw edema volume at 100 mg/kg, po administered 60 mins before carrageenan challenge after 2 hrs relative to control; type: functional
Rattus norvegicus [4] = assay: Antiinflammatory activity in Wistar rat assessed as inhibition of carrageenan-induced hind paw edema volume at 100 mg/kg, po administered 60 mins before carrageenan challenge after 4 hrs relative to control; type: functional
Rattus norvegicus [5] = assay: Antiinflammatory activity in Wistar rat assessed as inhibition of carrageenan-induced hind paw edema volume at 100 mg/kg, po administered 60 mins before carrageenan challenge after 3 hrs relative to control; type: functional
Rattus norvegicus [6] = assay: Antiinflammatory activity in Wistar rat assessed as inhibition of carrageenan-induced hind paw edema volume at 100 mg/kg, po administered 60 mins before carrageenan challenge after 1 hr relative to control; type: functional
Rattus norvegicus [7] = assay: Antipyretic activity in Wistar rat assessed as change in LPS-induced rectal temperature at 100 mg/kg, po administered 30 mins before LPS challenge after 5 hrs; type: functional
Summary of the method: (§1)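 Adult female Wistar rats, 170±20 g, fasted 24 h, dosed orally at 09:00; 30 min later E. coli 0111:B4 phenol-extracted LPS in apyrogenic saline given i.p. Rectal temperature by telethermometer probe just before and 1–7 h hourly after LPS; temperature index calculated from these readings. n = 6.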

Rattus norvegicus [8] = assay: Antipyretic activity in Wistar rat assessed as change in LPS-induced rectal temperature at 100 mg/kg, po administered 30 mins before LPS challenge after 2 hrs; type: functional; summary of the method: as §1
Rattus norvegicus [9] = assay: Antipyretic activity in Wistar rat assessed as change in LPS-induced rectal temperature at 100 mg/kg, po administered 30 mins before LPS challenge after 7 hrs; type: functional; summary of the method: as §1
Rattus norvegicus [10] = assay: Antipyretic activity in Wistar rat assessed as change in LPS-induced rectal temperature at 100 mg/kg, po administered 30 mins before LPS challenge after 6 hrs; type: functional; summary of the method: as §1
Rattus norvegicus [11] = assay: Antipyretic activity in Wistar rat assessed as change in LPS-induced rectal temperature at 100 mg/kg, po administered 30 mins before LPS challenge after 3 hrs; type: functional; summary of the method: as §1
Rattus norvegicus [12] = assay: Antipyretic activity in Wistar rat assessed as change in LPS-induced rectal temperature at 100 mg/kg, po administered 30 mins before LPS challenge after 1 hr; type: functional; summary of the method: as §1
Rattus norvegicus [13] = assay: Antipyretic activity in Wistar rat assessed as change in LPS-induced rectal temperature at 100 mg/kg, po administered 30 mins before LPS challenge after 4 hrs; type: functional; summary of the method: as §1
Rattus norvegicus [14] = assay: Gastrointestinal toxicity in Wistar rat assessed as ulcer index at 100 mg/kg, po after 6 hrs; type: organism-based; design: dose 100 mg/kg, route oral; details: in vivo
Summary of the method: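 Female Wistar rats, 175±25 g, fasted 24 h, dosed orally once; sacrificed 6 h later by cervical dislocation. Stomach opened along greater curvature, saline-washed, mucosa inspected with a hand lens. Lesions graded I (edema/hyperemia/petechiae), II (hemorrhagic lesions with small erosions), III (deep ulcers); UI = nI + 2nII + 3nIII. Mean ± SEM, n = 6.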

Rattus norvegicus [15] = assay: Antiarthritic activity in Freund's complete adjuvant challenged Albino rat model assessed as change in body weight at 100 mg/kg, po administered for 14 days daily once starting a day before adjuvant challenge; type: functional; details: 336 h, read-out: INH
Rattus norvegicus [16] = assay: Antiarthritic activity in Albino rat assessed as inhibition of Freund's complete adjuvant-induced paw volume at 100 mg/kg, po administered for 14 days daily once starting a day before adjuvant challenge measured on day 3; type: functional
Summary of the method: (§2)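 Female albino rats, 160±10 g, six per group, dosed orally once daily for 14 days starting the day before 0.1 ml Freund's complete adjuvant into the right hind paw subplantar surface. Both hind paw volumes, measured up to a mark at the lateral malleolus, taken before and daily after adjuvant.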

Rattus norvegicus [17] = assay: Antiarthritic activity in Albino rat assessed as inhibition of Freund's complete adjuvant-induced paw volume at 100 mg/kg, po administered for 14 days daily once starting a day before adjuvant challenge measured on day 8; type: functional; summary of the method: as §2
Rattus norvegicus [18] = assay: Antiarthritic activity in Albino rat assessed as inhibition of Freund's complete adjuvant-induced paw volume at 100 mg/kg, po administered for 14 days daily once starting a day before adjuvant challenge measured on day 13; type: functional; summary of the method: as §2

SMILES | inhibition in vivo at 100 mg/kg (Rattus norvegicus [1]) [%] | inhibition in vivo at 100 mg/kg (Mus musculus) [%] | inhibition in vivo at 100 mg/kg (Rattus norvegicus [2]) [%] | inhibition in vivo at 100 mg/kg (Rattus norvegicus [3]) [%] | inhibition in vivo at 100 mg/kg (Rattus norvegicus [4]) [%] | inhibition in vivo at 100 mg/kg (Rattus norvegicus [5]) [%] | inhibition in vivo at 100 mg/kg (Rattus norvegicus [6]) [%] | Activity (Rattus norvegicus [7]) [°C] | Activity (Rattus norvegicus [8]) [°C] | Activity (Rattus norvegicus [9]) [°C] | Activity (Rattus norvegicus [10]) [°C] | Activity (Rattus norvegicus [11]) [°C] | Activity (Rattus norvegicus [12]) [°C] | Activity (Rattus norvegicus [13]) [°C] | UI (Rattus norvegicus [14]) | inhibition in vivo at 100 mg/kg (Rattus norvegicus [15]) [g] | inhibition in vivo at 100 mg/kg (Rattus norvegicus [16]) [%] | inhibition in vivo at 100 mg/kg (Rattus norvegicus [17]) [%] | inhibition in vivo at 100 mg/kg (Rattus norvegicus [18]) [%]
COc1cc2c(cc1OC)C(CC(=O)O)CC2 (stereo not drawn) | 26.7 | 44 | 20.4 | 24 | 23.9 | 27.5 | 18.8 | – | – | – | – | – | – | – | – | – | – | – | –
COc1cc2c(cc1OC)C(CC(=O)NCCO)CC2 (stereo not drawn) | 13.3 | 29.8 | 13 | 0 | 9.37 | 12.3 | 0 | 0.57 | -1.93 | 0.66 | 0.65 | 0.17 | -0.65 | 0.34 | – | – | – | – | –
COc1cc2c(cc1OC)C(CC(=O)NC(C)C)CC2 (stereo not drawn) | 30 | 29.3 | 37 | 37 | 39.1 | 30.4 | 31.2 | 0.43 | -1.51 | 0.59 | 0.55 | -0.39 | -0.41 | 0.19 | 0 | – | – | – | –
COc1cc2c(cc1OC)C(CC(=O)N1CCOCC1)CC2 (stereo not drawn) | 23.3 | 23.6 | 14.8 | 14 | 13.3 | 19.6 | 15.6 | – | – | – | – | – | – | – | – | – | – | – | –
COc1cc2c(cc1OC)C(CC(=O)N1CCCC1)CC2 (stereo not drawn) | 33.3 | 19.2 | 22.2 | 20 | 24.2 | 26.1 | 4.69 | – | – | – | – | – | – | – | – | – | – | – | –
COc1cc2c(cc1OC)C(CC(=O)N(C)C)CC2 (stereo not drawn) | 23.3 | 22.6 | 33.3 | 36 | 35.9 | 34.8 | 25 | – | – | – | – | – | – | – | – | – | – | – | –
COc1cc2c(cc1OC)C(CC(N)=O)CC2 (stereo not drawn) | 26.7 | 24.6 | 27.8 | 31 | 31.2 | 30.4 | 18.8 | – | – | – | – | – | – | – | – | – | – | – | –
CCNC(=O)CC1CCc2cc(OC)c(OC)cc21 (stereo not drawn) | 33.3 | 23.6 | 20.4 | 26 | 26.6 | 26.1 | 15.6 | – | – | – | – | – | – | – | – | – | – | – | –
COc1cc2c(cc1OC)C(CC(=O)N1CCCCC1)CC2 (stereo not drawn) | 40 | 44.7 | 31.5 | 22 | 32 | 31.9 | 18.8 | – | – | – | – | – | – | – | – | – | – | – | –
CCCCNC(=O)CC1CCc2cc(OC)c(OC)cc21 (stereo not drawn) | 36.7 | 39.4 | 24.1 | 24 | 25 | 27.5 | 31.2 | – | – | – | – | – | – | – | – | – | – | – | –
CCCCCNC(=O)CC1CCc2cc(OC)c(OC)cc21 (stereo not drawn) | 46.7 | 71.7 | 35.2 | 34 | 40.6 | 37.7 | 34.4 | – | – | – | – | – | – | – | – | – | – | – | –
COc1cc2c(cc1OC)C(CC(=O)N1CCNCC1)CC2 (stereo not drawn) | 65 | 68.8 | 33.3 | 44 | 40.6 | 42 | 62.5 | 0.11 | -1.23 | 0.16 | 0.19 | -0.85 | -0.45 | -0.18 | 0 | 3.11 | 35.3 | 28.8 | 2.35
CNC(=O)CC1CCc2cc(OC)c(OC)cc21 (stereo not drawn) | 33.3 | 21.2 | 24.1 | 30 | 29.7 | 29 | 15.6 | – | – | – | – | – | – | – | – | – | – | – | –
COc1cc2c(cc1OC)C(CC(=O)NC(C)(C)C)CC2 (stereo not drawn) | 40 | 41.8 | 31.5 | 32 | 32.8 | 33.3 | 31.2 | – | – | – | – | – | – | – | – | – | – | – | –
CCN(CC)C(=O)CC1CCc2cc(OC)c(OC)cc21 (stereo not drawn) | 16.7 | 27.4 | 31.5 | 40 | 37.5 | 37.7 | 31.2 | – | – | – | – | – | – | – | – | – | – | – | –
COc1cc2c(cc1OC)C(CC(=O)NC1CC1)CC2 (stereo not drawn) | 0 | 32.7 | 11.1 | 14 | 17.2 | 18.8 | 21.9 | – | – | – | – | – | – | – | – | – | – | – | –
CCCNC(=O)CC1CCc2cc(OC)c(OC)cc21 (stereo not drawn) | 26.7 | 26.9 | 22.2 | 28 | 26.6 | 29 | 18.8 | – | – | – | – | – | – | – | – | – | – | – | –
COc1cc2c(cc1OC)C(CC(=O)NCc1ccccc1)CC2 (stereo not drawn) | 43.3 | 48 | 30.6 | 24 | 18.8 | 14.4 | 18.8 | – | – | – | – | – | – | – | – | – | – | – | –
COc1cc2c(cc1OC)C(CC(=O)NC1CCCC1)CC2 (stereo not drawn) | 46.7 | 37 | 40.7 | 52 | 45.3 | 43.5 | 40.6 | – | – | – | – | – | – | – | – | – | – | – | –
CC(=O)Oc1ccccc1C(=O)O [ASPIRIN] | – | 61.5 | – | – | – | – | – | 0.11 | -1.45 | 0.23 | 0.17 | -0.51 | -0.43 | 0.05 | – | – | – | – | –
